The compounds below were run against T1, OR2G2 (Homo sapiens) (UniProt Q8NGZ5). Conditions: stereoisomer not certain.
T1 sequence (whole entry): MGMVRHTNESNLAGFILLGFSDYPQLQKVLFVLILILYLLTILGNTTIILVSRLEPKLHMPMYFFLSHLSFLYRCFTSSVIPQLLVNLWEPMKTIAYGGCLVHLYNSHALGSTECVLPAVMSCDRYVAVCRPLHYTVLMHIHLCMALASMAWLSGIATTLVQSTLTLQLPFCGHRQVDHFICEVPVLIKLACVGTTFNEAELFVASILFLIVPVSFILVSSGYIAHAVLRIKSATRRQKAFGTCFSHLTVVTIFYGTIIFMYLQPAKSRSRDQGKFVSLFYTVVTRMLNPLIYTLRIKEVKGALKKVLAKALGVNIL
How it was run: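 Assay methods differ from source to source, frequently being transient luciferase assays in mammalian cell lines. For each receptor–molecule pair, the label responsive (active) applies when the original authors judged the measured signal statistically different from baseline, and non-responsive (inactive) applies otherwise.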

Row | SMILES | odorant receptor agonist call
1 | Cc1c([N+](=O)[O-])c(C)c([N+](=O)[O-])c(C(C)(C)C)c1[N+](=O)[O-] | inactive
2 | C=CCc1ccc(OC)cc1 | inactive
3 | C=CCOC(=O)Cc1ccccc1 | inactive
4 | O=Cc1ccccc1 | inactive

— the M2OR odorant receptor database
